Measured values taken from ChEMBL document CHEMBL1126934, “Non-peptide ligands for opioid receptors. Design of kappa-specific agonists” (J Med Chem, 1993).

Key:
[1] = molecular target: Delta-type opioid receptor (Rattus norvegicus) (UniProt P33533); experiment: Binding affinity for rat delta opioid receptor was evaluated by displacing [3H]- diprenorphine
Mu-type opioid receptor = Mu-type opioid receptor (Rattus norvegicus, UniProt P33535); experiment: Binding affinity for mu opioid receptor was evaluated by displacing [3H]- diprenorphine
Procedure, shortened: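 Rat brain minus cerebellum, homogenised in Tris-HCl pH 7.4, spun 40000g 30 min, membranes resuspended at 0.5 mg/mL protein in 50 mM Tris-HCl pH 7.6. Competition against [3H]diprenorphine; nonspecific binding defined with DAGO (100 nM). Ki via Cheng-Prusoff; triplicate curves, n = 5.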

[2] = molecular target: T1, Kappa-type opioid receptor (Cavia porcellus, UniProt P41144); experiment: Binding affinity for kappa opioid receptor was evaluated by displacing [3H]- diprenorphine
Mus musculus = experiment: Antinociceptive activity determined in mouse tail flick assay 30 min after sc injection (peak effect); format: functional; conditions: 0.5 h
Procedure, shortened: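 Male Swiss mice (20-25 g), tail flick nociceptive threshold, cutoff 8 s. Drug given sc; read 30 min after injection. ED50 with confidence limits by Litchfield and Wilcoxon method.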

[3] = molecular target: T1, Kappa-type opioid receptor
[4] = molecular target: T1, Kappa-type opioid receptor; remark: listed apart in the source

T1 sequence (P41144 whole entry): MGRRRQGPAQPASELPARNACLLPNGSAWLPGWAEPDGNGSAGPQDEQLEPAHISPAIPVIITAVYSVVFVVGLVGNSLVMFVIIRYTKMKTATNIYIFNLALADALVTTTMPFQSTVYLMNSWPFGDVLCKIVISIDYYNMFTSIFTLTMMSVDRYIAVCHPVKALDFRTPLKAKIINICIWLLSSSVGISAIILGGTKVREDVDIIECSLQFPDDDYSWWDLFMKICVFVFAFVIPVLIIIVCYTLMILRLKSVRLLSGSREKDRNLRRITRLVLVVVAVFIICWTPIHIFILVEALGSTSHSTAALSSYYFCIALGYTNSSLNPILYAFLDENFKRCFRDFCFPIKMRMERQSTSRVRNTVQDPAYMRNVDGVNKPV
Delta-type opioid receptor (Rattus norvegicus), sequence (P33533 whole entry): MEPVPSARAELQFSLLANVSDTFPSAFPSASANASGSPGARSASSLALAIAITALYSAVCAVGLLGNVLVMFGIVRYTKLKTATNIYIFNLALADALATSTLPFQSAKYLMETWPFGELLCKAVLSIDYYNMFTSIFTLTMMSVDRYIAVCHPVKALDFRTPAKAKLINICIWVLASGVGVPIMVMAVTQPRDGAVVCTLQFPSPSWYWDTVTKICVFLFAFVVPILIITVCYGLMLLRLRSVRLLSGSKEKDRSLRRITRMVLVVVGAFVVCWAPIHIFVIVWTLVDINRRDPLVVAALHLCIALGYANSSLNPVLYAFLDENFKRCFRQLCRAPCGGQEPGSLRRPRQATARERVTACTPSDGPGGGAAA
Mu-type opioid receptor, sequence (P33535 whole entry): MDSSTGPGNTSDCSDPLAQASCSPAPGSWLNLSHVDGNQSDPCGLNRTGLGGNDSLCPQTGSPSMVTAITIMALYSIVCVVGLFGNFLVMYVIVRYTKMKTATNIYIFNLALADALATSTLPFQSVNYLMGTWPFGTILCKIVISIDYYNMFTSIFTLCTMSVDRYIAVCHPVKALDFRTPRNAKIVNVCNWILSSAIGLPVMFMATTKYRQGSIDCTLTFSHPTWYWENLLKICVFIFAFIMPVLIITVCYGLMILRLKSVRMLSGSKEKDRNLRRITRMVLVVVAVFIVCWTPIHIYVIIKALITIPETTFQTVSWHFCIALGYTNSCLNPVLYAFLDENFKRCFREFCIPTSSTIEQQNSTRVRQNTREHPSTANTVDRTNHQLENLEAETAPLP

Row | Compound | Binding affinity [1] [µM] | Ki (Mu-type opioid receptor) [nM] | Ki [2] [nM] | ED50 (Mus musculus) [mg/kg] | Ki [3] [nM] | Ki [4] [nM]
1 | CCCOC(=O)[C@]1(c2ccccc2)CC1CN1CC[C@@]2(C)c3cc(O)ccc3C[C@@H]1[C@@H]2C (stereo not given in full) | > 25 | > 25000 | 6430 |  |  | 
2 | CC1[C@H]2Cc3ccc(O)cc3[C@]1(C)CCN2CCCc1ccccc1 (stereo not given in full) |  | 825 | 1120 |  |  | 
3 | C[C@H]1[C@H]2Cc3ccc(O)cc3[C@]1(C)CCN2CC1C[C@]1(C(=O)O)c1ccccc1 (stereo not given in full) |  | > 25000 | > 25000 |  |  | 
4 | CCCCOC(=O)[C@]1(c2ccccc2)CC1CN1CC[C@@]2(C)c3cc(O)ccc3C[C@@H]1[C@@H]2C (stereo not given in full) | > 25 | > 25000 | > 25000 |  |  | 
5 | CN1CC[C@]23c4c5ccc(O)c4O[C@H]2[C@@H](O)C=C[C@H]3[C@H]1C5 [MORPHINE] | 1.22 |  |  | 4.99 |  | 
6 | COC(=O)[C@]1(c2ccccc2)C[C@H]1CN1CC[C@@]2(C)c3cc(O)ccc3C[C@@H]1[C@@H]2C | > 25 | > 25000 | 240 |  | 224 | 926
7 | CCC12CCN(CC3CC3)C(C(=O)c3ccc(O)cc31)C2C (stereo not given) |  | 690 |  |  |  | 
8 | COC(=O)[C@@]1(c2ccccc2)C[C@@H]1CN1CC[C@@]2(C)c3cc(O)ccc3C[C@@H]1[C@@H]2C | > 25 | > 25000 | 2640 |  |  | 
9 | CCOC(=O)[C@]1(c2ccccc2)CC1CN1CC[C@@]2(C)c3cc(O)ccc3C[C@@H]1[C@@H]2C (stereo not given in full) | > 25 | > 25000 | 4430 |  |  | 
10 | COC(=O)[C@]1(c2ccccc2)C[C@@H]1CN1CC[C@@]2(C)c3cc(O)ccc3C[C@@H]1[C@@H]2C | > 25 | > 25000 | 866 | 4.52 | 833 | 2620
